Source: PubChem (Broad Institute)
In the library only some 2.9% were active in any assay of this set; here they are far more common.
E-sel inducer: induces E-selectin expression in human endothelial cells | actives 0.37% (n = 260,000) | HUVEC E-selectin immunofluorescence imaging; normalized: neutral wells 0, TNF-alpha wells 100 | activation, % at 7.58 µM;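 active = mean E-selectin-positive cell signal at least 10% of the positive control, reached in at least 60% of replicates, without over 20% cell loss; inconclusive = no rule given, readout overlaps actives, possibly toxicity-flagged; inactive = the rest, including those meeting only one limit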
Target sequence (P16581 whole entry, looked up): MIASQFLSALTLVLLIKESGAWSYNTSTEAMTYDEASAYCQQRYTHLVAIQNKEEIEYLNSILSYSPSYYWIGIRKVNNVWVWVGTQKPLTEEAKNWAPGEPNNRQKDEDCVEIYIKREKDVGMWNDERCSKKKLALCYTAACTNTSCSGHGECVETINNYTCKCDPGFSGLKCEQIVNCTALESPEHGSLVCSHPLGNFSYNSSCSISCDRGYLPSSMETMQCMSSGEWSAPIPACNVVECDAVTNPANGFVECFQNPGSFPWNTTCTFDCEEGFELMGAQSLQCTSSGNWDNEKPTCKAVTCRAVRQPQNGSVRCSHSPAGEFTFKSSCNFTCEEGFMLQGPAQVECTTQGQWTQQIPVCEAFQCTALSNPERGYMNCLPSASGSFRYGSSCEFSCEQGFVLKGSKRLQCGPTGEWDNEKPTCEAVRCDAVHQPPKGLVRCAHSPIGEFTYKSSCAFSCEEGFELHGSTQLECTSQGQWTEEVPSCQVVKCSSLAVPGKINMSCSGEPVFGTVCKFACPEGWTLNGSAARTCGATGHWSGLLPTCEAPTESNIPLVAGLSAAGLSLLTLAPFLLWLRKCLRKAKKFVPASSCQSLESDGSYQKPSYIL
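material = human umbilical vein endothelial cells (HUVEC), E-selectin induction | quantity = 3,000 cells/well | medium = EGM-2 growth medium on 0.1% gelatin-coated wells | technique = immunofluorescence imaging | read-out basis = % PE-positive cells | control set = TNF-alpha positive control, DMSO neutral control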
SIRT5 block: blocks human SIRT5 desuccinylation of peptide; Q9NXA8; Purified SirT5, succinyl-peptide AMC, trypsin-coupled fluorescence; inhibition, % at 15 µM; actives 1.1% (n = 330,000); AID 652115; in the data active = inhibition above about 15%; inconclusive = no clear call, values can overlap the other calls
DENV2 CPE rescue: DENV2-induced cell death inhibition; DENV2-infected cells, cytopathic effect rescue, plate reader; CPE inhibition, % at 9.99 µM; actives 1.7% (n = 350,000); AID 651640; in the data active = CPE inhibition above about 20%, passing the limit was not always enough; inconclusive = no clear call, values can overlap the other calls; tested in BHK-21 cells;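 note: 0% = median of neutral control wells and 100% = median of positive control wells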
The depositor's hits bear a star; ? = inconclusive; nt = no result shown.

SMILES	E-sel inducer	SIRT5 block	DENV2 CPE rescue
C[C@H](CO)N1C[C@H](C)[C@H](CN(C)S(=O)(=O)c2cccs2)Oc2ccc(NS(=O)(=O)c3ccc(Cl)cc3)cc2C1=O	0	-1	-4
C[C@@H]1CCCCO[C@@H](CN(C)S(=O)(=O)c2cn(C)cn2)[C@H](C)CN([C@@H](C)CO)C(=O)c2cc(N(C)C)ccc2O1	3	-2	53*
C/C(=N\Nc1ncc(Br)cn1)c1cccc([N+](=O)[O-])c1	0	0	-1
O=C1NCCCC1C(=O)N1CCCCC1 (centres undefined)	0	-1	3
Cc1cccc(S(=O)(=O)N2C[C@@H]3[C@H](c4ccccc42)[C@H](CO)N3Cc2cccnc2)c1	0	0	-8
Cc1ccc(S(=O)(=O)Nc2cccc(C(=O)NCCCn3ccnc3)c2)cc1F	1	-1	54*
COc1ccc(NC(=O)Nc2ccc3c(c2)C(=O)N([C@H](C)CO)C[C@H](C)[C@H](CN(C)C(=O)Cc2ccccc2)OCCCC[C@@H](C)O3)cc1	0	-5	-2
CCN1[C@@H]2c3ccc(-c4ccccc4)c(=O)n3C[C@@H]2[C@@H](CO)[C@@H]1C(=O)N1CCN(C)CC1	0	-1	-2
CN(C)C(=O)c1ccc(-c2ccc3c(c2)[C@@H]2[C@@H](CCN2C(=O)c2cnccn2)[C@H](CO)N3)cc1	-1	7	-4
COc1ccc(NC(=O)Nc2ccc3c(c2)C(=O)N([C@@H](C)CO)C[C@H](C)[C@H](CN(C)C(=O)Cc2ccccc2)OCCCC[C@@H](C)O3)cc1	0	12	0
Cc1ccc(OC(=O)CCS(=O)(=O)c2ccc(C)cc2)cc1	nt	-1	-7
COc1ccccc1-c1ccc2c(c1)[C@H]1[C@H](CCN1C(=O)C1CCC1)[C@H](CO)N2	0	2	13
CCOc1ccc(-c2noc(CCCC(=O)NC3CCCC3)n2)cc1OC	0	19*	2
CC(C(=O)Nc1ccc(S(=O)(=O)Nc2ncccn2)cc1)N1C(=O)c2ccccc2S1(=O)=O (centres undefined)	nt	1	-3
Cc1cc(C)c(S(=O)(=O)c2cc(F)ccc2C)c(Cl)n1	0	-2	2
CN(C)CC(=O)N[C@@H]1CC[C@@H](CCNC(=O)Nc2ccc(C(F)(F)F)cc2)O[C@@H]1CO	0	17*	7
C[C@H](CO)N1C[C@H](C)[C@@H](CN(C)C(=O)C2CCCCC2)Oc2cc(C#CC(C)(C)O)ccc2S1(=O)=O	1	-2	-5
Cc1ccc(S(=O)(=O)N(C)C)cc1NC(=O)COc1ccc(-c2nnco2)cc1	0	-1	12
C=CCN1C(=O)c2n[nH]c(COC)c2C1c1cccc(C(F)(F)F)c1 (centres undefined)	0	nt	-6
O=C(COC(=O)c1cc2c(s1)CCCCC2)NC1CCS(=O)(=O)C1 (centres undefined)	nt	-2	-4
COc1ccc(CCNC(=O)COC(=O)/C=C/c2ccc3c(c2)OCO3)cc1	0	-4	-2
COc1ccc(/C(O)=C2/C(=O)C(=O)N(CCCN3CCOCC3)C2c2ccc(OC)cc2)cc1 (centres undefined)	nt	81*	0
CCCC(=O)Nc1ccc2c(c1)OC[C@H](C)N(Cc1ccccc1)C[C@@H](C)[C@@H](OC)CN(C)C2=O	0	37*	19
C[C@@H]1CN([C@H](C)CO)C(=O)c2c(c3ccccc3n2C)-c2ccccc2CO[C@H]1CN(C)Cc1cccc(O)c1	0	6	9
CCCCC[C@H](C)N1C[C@@H](COCc2ccccc2)Oc2cc(N3CCC[C@H]3CO)ccc2S1(=O)=O	0	21*	-4
SMILES	E-sel inducer	SIRT5 block	DENV2 CPE rescue
CCCSc1ccc([C@@H]2[C@H]3C(=O)N(CC)C(=O)[C@H]3[C@]3(C(=O)OC)CCCN23)cc1OC	0	nt	102*
COc1ccc(C(=O)Nc2ccc(Nc3ccccc3)cc2)cc1OC	nt	-3	13
CC(C)NC(=O)N(C)C[C@@H]1Oc2ccc(NC(=O)Cn3cnnn3)cc2CC(=O)N([C@@H](C)CO)C[C@H]1C	66*	-4	-10
CC(C)n1cc(CN2CCC(n3nccc3NC(=O)C3CCCC3)CC2)cn1	0	4	5
S=C1NCN(Cc2ccco2)CN1c1cccc2ccccc12	nt	-7	-1
Nc1nc(N)c(N=Nc2ccc(S(N)(=O)=O)cc2)c(=O)[nH]1	nt	0	-10
CCCC(c1nnnn1C1CCCCC1)N1CCN(C(=O)c2ccco2)CC1 (centres undefined)	nt	-3	-3
CC(C)CC#Cc1ccc([C@H]2[C@H](CO)N3CCCCN(C(=O)Nc4ccccc4)C[C@@H]23)cc1	0	-3	nt
C[C@@H]1CCCCO[C@H](CN(C)S(=O)(=O)c2ccccc2)[C@H](C)CN([C@@H](C)CO)C(=O)c2cc(NC(=O)Nc3ccc(C(F)(F)F)cc3)ccc2O1	0	7	23*
CCC[n+]1c(C)sc2c(OC)ccc(OC)c21	0	0	-1
CCOC1=C/C(=C/c2c(N)n3nc(CC(=O)N4CCCCC4)sc3nc2=O)C=CC1=O	nt	32*	-3
C[C@@H]1CN([C@H](C)CO)C(=O)Cc2cc(NC(=O)CCCCCC(=O)Nc3ccccc3N)ccc2O[C@@H]1CN(C)Cc1ccc2c(c1)OCO2	-4	3	10
CC12CCC3c4cc(CN5CCOCC5)c(O)cc4CCC3C1CCC2=O (centres undefined)	-1	nt	-6
C[C@H](CO)N1C[C@H](C)[C@@H](CN(C)Cc2ccc(-c3ccccc3)cc2)Oc2c(NC(=O)Nc3ccc(C(F)(F)F)cc3)cccc2C1=O	2	2.6*	?
O=C(Nc1ccc(F)c(Cl)c1)c1cc(C2CCCN(S(=O)(=O)c3ccccc3)C2)on1 (centres undefined)	0	nt	6
Cc1oc(/N=C/c2ccccc2)c(C#N)c1C	nt	-1	22*
CCCCCNc1nc2sc3c(c2c(=O)n1-c1cccc(Cl)c1)CCN(C)C3	42*	nt	-1
NNc1cc2c(nn1)CCN(C(=O)c1ccccc1)C2	0	2	3
C[C@H](CO)N1C[C@H](C)[C@H](CN(C)S(=O)(=O)c2ccc(F)cc2)OCc2ccccc2-c2c(n(C)c3ccccc23)C1=O	-1	nt	16
Cc1ccccc1S(=O)(=O)N1CC(=O)N2[C@H](CO)[C@H](c3ccc(C#Cc4ccccc4)cc3)[C@H]2C1	3	-1	24*
CC(=O)Nc1ccc(-c2ccnc3c2CC(C(=O)Nc2ccc4c(c2)OCO4)O3)cc1 (centres undefined)	0	-1	3
C[C@H]1CN([C@@H](C)CO)S(=O)(=O)c2ccc(C#Cc3ccccc3F)cc2O[C@H]1CN(C)C(=O)c1ccc2c(c1)OCO2	0	17*	4
C[C@@H]1CN([C@H](C)CO)C(=O)c2cccc(NS(=O)(=O)c3ccc(F)cc3)c2O[C@H]1CN(C)Cc1ccc(C(F)(F)F)cc1	-1	1	12
C[C@H]1CN([C@@H](C)CO)C(=O)Cc2cc(NS(C)(=O)=O)ccc2O[C@@H]1CN(C)Cc1ccncc1	449*	nt	7
C[C@@H]1CN([C@@H](C)CO)C(=O)c2c(c3ccccc3n2C)-c2ccccc2CO[C@@H]1CN(C)Cc1cccc2c1OCCCO2	-3	25*	0
SMILES	E-sel inducer	SIRT5 block	DENV2 CPE rescue
COC1=CC(=Cc2c(N)n3nc(CC(=O)N4CCOCC4)sc3nc2=O)C=C(OC)C1=O	nt	15	3
COc1ccccc1/C=C(/NC(=O)c1ccc(Cl)cc1Cl)C(=O)O	nt	nt	8
CCC(=O)Nc1ccc2c(c1)OC[C@H](C)N(C(=O)Cc1cccnc1)C[C@H](C)[C@H](OC)CN(C)C2=O	0	-8	1
C/C=C(\C)C(=O)Nc1cccc(C2=NOC3(C2)C[C@@H](C(N)=O)N(C(=O)c2ccccc2C(=O)c2ccccc2)C3)c1 (some centres undefined)	0	9	23*
O=C(Nc1cc(F)ccc1F)N1CC(=O)N2[C@H](CO)[C@@H](c3ccc(C#CC4CCCC4)cc3)[C@@H]2C1	0	4	8
O=C(NCCCN1CCOCC1)C1CC(=O)N(c2ccccc2)C1 (centres undefined)	nt	-2	7
